Measured values from different studies.
Lines come from different studies, so protocols differ. In brackets after ≈: the same amount, converted by molar mass.

| SMILES | technique | matrix | time | pH | temperature | quantity | result |
| --- | --- | --- | --- | --- | --- | --- | --- |
| CC[C@H](C)[C@H](NC(=O)[C@H](CO)NC(=O)[C@H](CCCNC(=N)N)NC(C)=O)C(=O)N[C@H]1CSSC[C@@H](C(=O)N[C@H](C(N)=O)[C@@H](C)O)NC(=O)[C@H](CCCNC(=N)N)NC(=O)[C@H](Cc2c[nH]cn2)NC(=O)[C@H](Cc2cccc3ccccc23)NC(=O)CNC(=O)[C@H](Cc2c[nH]c3ccccc23)NC(=O)[C@H](CC(=O)O)NC(=O)[C@H](CCC(N)=O)NC(=O)[C@H](Cc2c[nH]c3ccccc23)NC(=O)[C@H](C(C)C)NC1=O |  | PBS |  | pH 7.4 |  | solubility | 390 µg/mL (≈ 197 µM) |
| Clc1ccc(CSc2nnc(-c3ccccn3)n2Cc2ccco2)cc1Cl |  | aqueous buffer |  | pH 7.4 |  | solubility | 0.14 µg/mL (≈ 0.335 µM) |
| CC(C)CCC[C@@H](C)[C@H]1CC[C@H]2[C@@H]3CC=C4C[C@@H](OCCCNC(=O)CCC(=O)NCCCC[C@H](NC(=O)[C@H]5CCCN5C(=O)[C@H](CCC(=O)O)NC(=O)[C@H](C)NC(=O)[C@@H](NC(=O)C[C@H](O)[C@H](CC(C)C)NC(=O)[C@H](CC(N)=O)NC(=O)[C@@H](NC(=O)[C@@H](N)CCC(=O)O)C(C)C)C(C)C)C(N)=O)CC[C@]4(C)[C@H]3CC[C@]12C |  | aqueous buffer |  | pH 6.5 |  | thermodynamic solubility | > 3000 µg/mL |
| C#Cc1ccc2c(c1)C(c1ccccn1)=NCc1c(-c3cnco3)ncn1-2 |  | water | 90 min |  | 37 °C | kinetic solubility | 517 µg/mL |
| Nc1ncc(-c2nc(N3CCOCC3)nc(N3CCOCC3)n2)c(C(F)F)n1 | shake flask | FaSSIF | 24 h |  |  | thermodynamic solubility | 7.6 µM |
| OC(c1ccc(F)cc1)C(F)(F)CCN1CCC(O)(c2ccc(Cl)cc2)CC1 (racemic) |  | PBS | 2 h | pH 7.4 | 25 °C | kinetic solubility | 3.4 µM |
| CC[C@H](C)[C@H](NC(=O)[C@H](CCCNC(=N)N)NC(=O)[C@H](CCC(=O)O)NC(C)=O)C(=O)N[C@H]1CSSC[C@@H](C(=O)N[C@H](C(N)=O)[C@@H](C)O)NC(=O)[C@H](CCCNC(=N)N)NC(=O)[C@H](Cc2c[nH]cn2)NC(=O)[C@H](Cc2cccc3ccccc23)NC(=O)CNC(=O)[C@H](Cc2c[nH]c3ccccc23)NC(=O)[C@H](CC(=O)O)NC(=O)[C@H](CCC(N)=O)NC(=O)[C@H](Cc2cccc3ccccc23)NC(=O)[C@H](C(C)C)NC1=O |  | PBS |  | pH 7.4 |  | solubility | 160 µg/mL (≈ 78.6 µM) |
| O=C1C=C(N(Cc2ccc(Cl)nc2)CC(F)F)CO1 |  | water |  | pH 4 |  | solubility | 3200 µg/mL (≈ 11100 µM) |
| CC(=O)N[C@@H](CC(N)=O)C(=O)N[C@@H](CC(N)=O)C(=O)N[C@@H](CC(C)C)C(=O)N[C@H]1CSSC[C@@H](C(=O)N[C@H](C(N)=O)[C@@H](C)O)NC(=O)[C@H](CCCNC(=N)N)NC(=O)[C@H](Cc2c[nH]cn2)NC(=O)[C@H](Cc2cccc3ccccc23)NC(=O)CNC(=O)[C@H](Cc2c[nH]c3ccccc23)NC(=O)[C@H](CC(=O)O)NC(=O)[C@H](CCC(N)=O)NC(=O)[C@H](Cc2c[nH]c3ccccc23)NC(=O)[C@H](C(C)C)NC1=O |  | PBS |  | pH 7.4 |  | solubility | 270 µg/mL (≈ 137 µM) |
| CCCc1ccc(-c2ccc([C@@H](CO)C(=O)N[C@H](C)c3ccccc3)cc2)cc1 |  | PBS |  | pH 7.4 |  | kinetic solubility | < 1 µM |
